Bioassay records from PubChem.
STK33 kinase inh – blocks human STK33 kinase activity; Q9BYT3; purified STK33, MBP phosphorylation, ADP-Glo luminescence; inhibition, % at 10 µM; actives 0.073% (n = 320,000);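 active means inhibition at or above 25%, using the most active replicate where run in duplicate; inactive means inhibition below 25%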
DYRK1A inh – Dyrk1A (rat) kinase inhibition; actives 0.43% (n = 310,000); inhibition, % at 12.5 µM; ADP-Glo luminescence, NFATc1 peptide; in the data active means inhibition above about 50%;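 further: plate controls were vehicle with enzyme for no effect and no enzyme for full effect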
GSK3 alpha inh – blocks human GSK-3 alpha kinase. P49840. ADP-Glo luminescence, 60 min. inhibition, % at 10 µM. actives 0.1% (n = 320,000). AID 2650;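 active means more than half of replicates show inhibition above 20%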;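 further: GST-tagged GSK-3 alpha with peptide substrate and 25 µM ATP; 0% = DMSO neutral wells and 100% = GW8510 positive control wells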
GSK3B inh – blocks human GSK3beta kinase activity | P49841 | GST-GSK3beta kinase, ADP-Glo luminescence, 60 min; hits give low values | activity score (negative = inhibition), % at 10 µM | actives 0.038% (n = 300,000);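 active means more than half of replicate wells score below -50%, meaning over 50% inhibition versus plate controls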;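 further: 0% = median DMSO wells and -100% = median GW8510 positive control wells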
Target sequence (P49841 whole entry, looked up): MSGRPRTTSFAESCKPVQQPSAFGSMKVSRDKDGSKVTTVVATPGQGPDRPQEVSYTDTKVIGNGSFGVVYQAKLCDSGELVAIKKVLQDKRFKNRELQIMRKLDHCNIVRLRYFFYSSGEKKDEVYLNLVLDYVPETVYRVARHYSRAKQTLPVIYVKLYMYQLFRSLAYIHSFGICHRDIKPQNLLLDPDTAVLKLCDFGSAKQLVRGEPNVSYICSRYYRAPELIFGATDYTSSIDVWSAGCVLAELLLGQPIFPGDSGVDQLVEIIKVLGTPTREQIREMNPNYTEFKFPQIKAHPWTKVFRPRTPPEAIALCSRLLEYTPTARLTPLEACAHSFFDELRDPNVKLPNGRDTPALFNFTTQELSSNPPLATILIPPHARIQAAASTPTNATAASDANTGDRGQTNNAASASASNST
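Assay system: GST-tagged human GSK3beta kinase, cell-free; Input: 1.6 ng GSK3beta; Medium: Tris/MgCl2 kinase buffer; Timing: 60 min enzyme reaction, room temperature; Signal: ADP-Glo luminescence quantifying ADP generated by kinase; Evaluation: score relative to plate controls; Benchmarks: DMSO neutral wells and GW8510 at 20 µM as positive.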
Dyrk1A artifact – counter-screen for Dyrk1A inhibitors: ADP-Glo luciferase artifacts. ADP-Glo luciferase artifact assay, no Dyrk1A, luminescence. AID 588348. AC50, µM (highest dose often 12 µM), inactives show top-dose activity change, negative = inhibition. 1,300 tested, under 10 active. shares compounds with DYRK1A inh;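 active means fitted half-maximal dose AC50 no more than ten times the top valid tested dose, with luminescence dropping as dose rises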
Active calls of the source: *; / = not tested or not shown. Only a selection was taken, and hits are over-represented in it overall.

SMILES	STK33 kinase inh	DYRK1A inh	GSK3 alpha inh	GSK3B inh	Dyrk1A artifact
CCN1CCN(c2nc(Nc3cccc(C)c3)nc(N)c2[N+](=O)[O-])CC1	3	60*	12	0	8%
Oc1ccc2c(ccc3[nH]cnc32)c1	13	79*	2	2	7%
COc1ccc2[nH]c3c(c2c1)CCNC3=O	-1	65*	2	12	10%
Fc1ccccc1NC(=S)Nc1cccc2cnccc12	6	65*	10	-4	9%
CC(=O)c1coc2c1cc(O)c1ccccc12	0	8	0	5	/
Cc1c(O)ccc2c(CN(C)Cc3ccccc3)cc(=O)oc12	-1	59*	5	-2	8%
COc1ccc(/C=N/NC(=O)c2nnn(-c3nonc3N)c2-c2cccs2)cc1OC	1	16	36	-1	/
CCCN(CCC)CCCNC(=O)c1cc2cc3ccc(OC)cc3nc2o1	0	37	10	-7	/
CCCN1CCN(C(=O)C(C)n2nc(C)c3sc4ccccc4c3c2=O)CC1 (stereo unspecified)	1	0	-1	1	/
CCc1ccccc1NC(=O)C1CCCN(S(=O)(=O)c2ccc3c(c2)CC(C)N3C(C)=O)C1 (stereo unspecified)	0	56*	0	-5	8%
COc1ccccc1-c1sc2ccccc2c1-c1ccc(O)cc1	0	1	-3	/	/
O=C1CCCc2c1cc(C(=O)NCCCN1CCOCC1)c(=O)n2-c1ccc(Cl)cc1	1	58*	1	-3	12%
CCSC1=N/C(=C/c2ccsc2)C(=O)N1c1ccccc1	-3	0	-4	1	/
CCCCCCN1C=CC(=C2C(=O)c3ccccc3C2=O)C=C1	-1	4	-3	-5	/
CCCCOc1cccc(C(=O)NC(=S)Nc2ccc(Cl)c(C(=O)O)c2)c1	-1	66*	-4	-2	11%
COc1ccc(Br)cc1/C=C\C(=O)NCc1cccnc1	0	1	0	2	/
COc1ccc(-n2c(C)nc3cc(C(=O)NCc4ccc5c(c4)OCO5)ccc32)cc1	-2	57*	-1	4	9%
CCC(C)NC(=O)C1CCCN(S(=O)(=O)c2ccc3c(c2)CC(C)N3C(=O)C2CC2)C1 (stereo unspecified)	-2	58*	1	2	11%
O=c1c2c(O)cc(O)cc2oc2ccc(O)c(O[C@@H]3O[C@H](CO)[C@@H](O)[C@H](O)[C@H]3O[C@H]3O[C@H](CO)[C@@H](O)[C@H](O)[C@H]3O)c12	4	79*	19	/	10%
COC(=O)c1oc2ccc(OC)cc2c1N	1	70*	5	-7	11%
CC(NC(=O)c1ccccc1)C(=O)OCC(=O)c1c(N)n(C)c(=O)n(C)c1=O (stereo unspecified)	-1	8	0	/	/
CCCCC(CC)CO (stereo unspecified)	/	-6	/	/	/
CCCCCCCCn1ccc(=N)cc1	1	-4	-6	-5	/
CCc1c(O)nc(SCC(=O)Nc2nc3ccccc3s2)n(-c2ccccc2)c1=O	3	/	-4	1	/
Cc1[nH]ccc2c1[nH]c1cc(=O)ccc12	3	93*	4	0	8%
SMILES	STK33 kinase inh	DYRK1A inh	GSK3 alpha inh	GSK3B inh	Dyrk1A artifact
CN(Cc1c(C(=O)N/N=C/c2ccccc2)nnn1-c1nonc1N)c1ccccc1	-1	1	-6	-20	/
O=C1N/C(=N/S(=O)(=O)Cc2ccccc2)S/C1=C/c1ccc2c(c1)OCO2	15	92*	71*	-3	8%
CN(c1ncnc(N)c1[N+](=O)[O-])C1CCCCC1	3	17	22	-33	/
CCOc1ccc(C(=O)NCC2CCCN2S(=O)(=O)c2cccs2)cc1 (stereo unspecified)	-1	-2	-2	5	/
Cc1cccc(Nc2nc(N)c([N+](=O)[O-])c(NCc3ccccc3)n2)c1	1	18	7	-5	/
C=CCn1c(SCC(=O)Nc2nc3ccccc3s2)nc(O)c(CC)c1=O	1	51*	0	3	6%
COc1ccc2c(c1)C(=NNc1ccc(C(=O)O)cc1)c1cc(OC)ccc1-2	-3	83*	2	2	10%
O=C(O)CCC(=O)N1N=C(c2ccc(Br)cc2)CC1c1cccc(Br)c1 (stereo unspecified)	-3	-2	4	0	/
